Assay outcomes from PubChem.
HIF activator: HIF pathway transcriptional activation; U2OS HRE-luciferase reporter, luminescence; normalized: DMSO 0%, desferrioxamine 100%; activation, % at 7.5 µM (by protocol); actives 0.32% (n = 300,000); AID 1910;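 active = mean activation of at least 10% of the iron chelator positive control signal, with at least half of replicates also reaching 10%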
LMP1 NFkB inh: Epstein-Barr LMP1 NF-kappaB reporter inhibition; LMP1-induced NF-kappaB luciferase reporter cells, luminescence; actives 0.69% (n = 350,000); inhibition, % at 12.5 µM; AID 504558; in the data active = inhibition above about 41%;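 note: 0% = neutral control wells and 100% = reference inhibitor control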
NR2E3 ag-1: activates human photoreceptor nuclear receptor NR2E3; actives 0.12% (n = 320,000); GST-NR2E3/biotin-RetCOR TR-FRET, 1536-well; AID 2300; inhibition of corepressor binding, % at 4.78 µM;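 active = percent inhibition above the cutoff of mean plus 3 SD of all tested compounds, set per screening campaign, cut at about 20% in these data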;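 note: 0% = DMSO wells and 100% = biotin wells as full block of FRET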
Target sequence (Q9Y5X4 whole entry, looked up): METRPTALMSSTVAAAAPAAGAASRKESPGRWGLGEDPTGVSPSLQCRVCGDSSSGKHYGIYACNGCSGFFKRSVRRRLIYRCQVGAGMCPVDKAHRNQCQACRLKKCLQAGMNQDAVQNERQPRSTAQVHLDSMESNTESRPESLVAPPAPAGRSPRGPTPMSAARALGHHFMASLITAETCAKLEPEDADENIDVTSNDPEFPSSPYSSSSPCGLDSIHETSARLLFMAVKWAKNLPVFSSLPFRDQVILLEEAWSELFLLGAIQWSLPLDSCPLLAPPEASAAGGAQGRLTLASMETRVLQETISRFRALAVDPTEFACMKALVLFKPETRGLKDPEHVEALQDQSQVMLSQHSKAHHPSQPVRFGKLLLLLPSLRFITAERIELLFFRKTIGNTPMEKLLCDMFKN
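Test system: GST-NR2E3 and biotin-RetCOR proteins | Quantity: 1.35 nM GST-tagged NR2E3 final | Medium: Tris pH 7.5 | Also added: 7 nM biotin-RetCOR | Dosing: Compound at 4.8 µM, single dose | Timing: 5 h at 4 °C | Detection: Time-resolved FRET | Read-out basis: Percent inhibition | Benchmarks: Biotin wells as high control, 0.6% DMSO wells as low control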
NR2E3 ag-2: agonists of human NR2E3 nuclear receptor | actives 0.35% (n = 360,000) | inhibition of corepressor binding, % at 3.98 µM | CHO-S Gal4-NCOR/VP16-NR2E3 two-hybrid, luciferase | Q9Y5X4 | AID 602229;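 active = inhibition above the mean of all tested compounds plus 3 SD, cut at about 70% in these data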;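 note: 0% = DMSO with NR2E3 transfected cells and 100% = cells lacking NR2E3 construct; higher means lower luciferase signal from less NR2E3 corepressor binding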
TROY signal inh: blocks TROY-dependent signaling in reporter cells | Q293 LMP1-TROYcd NF-kB luciferase reporter, 4 h | inhibition, % at 10 µM | actives 0.98% (n = 360,000);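 active = compounds whose plate-normalised and pattern-corrected inhibition of the luciferase reporter signal at the single screening dose is 50% or more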
Numbers without * were called inactive; . = no result given. The list is not random: actives were taken first. Their share in the collection is about 2%.

SMILES | HIF activator | LMP1 NFkB inh | NR2E3 ag-1 | NR2E3 ag-2 | TROY signal inh
CCC(=O)N1CCc2cc(S(=O)(=O)NCCC(=O)N3CCN(c4cccc(OC)c4)CC3)ccc21 | 30* | 3 | 2 | 3 | -16
O=C(CCl)c1ccc2c(c1)CCN2C(=O)C1CC1 | 35* | . | -2 | . | .
O=C(O)c1cc(-c2ccc(/C=C3/SC(=S)N(Cc4ccccc4)C3=O)o2)ccc1Cl | . | 8 | . | -6 | 52*
CC(=O)N1CCc2cc(S(=O)(=O)NCCC3=CCCCC3)ccc21 | -11 | -1 | -2 | 81* | 21
CCC/C=C/c1ccc(CN2C(CC(C)C)C(=O)N(Cc3cn(CC4CCCCC4)nn3)CCS2(=O)=O)cc1 (configuration not stated) | . | 11 | . | 4 | -2
Oc1ccc(N=Nc2ccccc2C(F)(F)F)c2cccnc12 | -3 | 72* | -3 | 14 | 6
O=C(CN1C(=O)NC2(CCOc3ccccc32)C1=O)c1cccs1 (configuration not stated) | . | -3 | . | -12 | -17
COc1cccc(N(C(=O)c2snc(C(N)=O)c2N)C(C(=O)NCC2CCCO2)c2ccc3ncccc3c2)c1 (configuration not stated) | 0 | -5 | 9 | 6 | -15
CCCCN(c1ccccc1)c1ncnc(N)c1[N+](=O)[O-] | 2 | 46* | 1 | -74 | 36
O=C(NC1CCCCC1)C(c1cccnc1)N(C(=O)CCl)c1ccccc1Cl (configuration not stated) | 3 | 63* | 0 | 23 | 2
Cc1ccc(OCCOC(=O)c2cccc(S(=O)(=O)N3CC(C)OC(C)C3)c2)cc1 (configuration not stated) | . | 0 | 1 | 1 | 26
COc1ccc(CCNC(=O)c2cc3c(=O)n4ccccc4nc3n(Cc3ccco3)c2=N)cc1OC | 1 | 3 | 3 | -12 | 62*
C=C1CCN([C@@H](CC(C)C)C(=O)Nc2nc3ccc(Cl)cc3s2)S(=O)(=O)c2ccccc21 | 2 | -7 | 0 | -16 | 21
CCOc1cccc(C(=O)Nc2nc(-c3ccc(S(=O)(=O)N4CCOCC4)cc3)cs2)c1 | -1 | 25 | 2 | -6 | 50*
CCOc1ccc(CCNC(=O)CN2C(=O)NC3(CCCc4ccccc43)C2=O)cc1OCC (configuration not stated) | -1 | 2 | -4 | -20 | -9
CCCCCCCCN1C(=O)[C@H](CC(=O)NCCCOCCCC)C[C@@]2(C(=O)OCC)CCCC=C12 | . | . | . | -9 | -6
COc1ccc(/C=N/NC(=O)COc2ccccc2-c2ccccc2)cc1 | 0 | 74* | 0 | 38 | 14
CCCn1cnnc1CNC(=O)C1CCC(=O)N(CCc2cccc(F)c2)C1 (configuration not stated) | -1 | -4 | 2 | 12 | -2
Cc1ccc(S(=O)(=O)N(C)C)cc1NC(=O)COC(=O)C1=COCCO1 | . | -2 | 0 | 11 | 4
COc1cnc(-c2ccccc2)nc1Oc1cccc(C)c1 | 0 | -9 | -3 | 16 | 10
CCOC(=O)/C(C#N)=C\c1cc(C)n(-c2ccccc2)c1C | 0 | -27 | -3 | -4 | 79*
CCC(C)(C)c1ccc(OCCCC[n+]2ccccc2)c(C(C)(C)CC)c1 | 0 | 15 | 3 | -2 | 51*
Nc1nc(N)nc(-c2cc([N+](=O)[O-])ccc2O)n1 | . | -19 | 0 | 33 | 2
COc1ccc(/C=C2\CN(Cc3ccccc3)C/C(=C\c3ccc(OC)c(O)c3)C2=O)cc1O | -5 | 86* | -1 | -32 | 5
c1ccc(-n2nnc3c(N4CCOCC4)ncnc32)cc1 | -5 | 53* | 1 | -126 | 43
SMILES | HIF activator | LMP1 NFkB inh | NR2E3 ag-1 | NR2E3 ag-2 | TROY signal inh
Clc1ccc(-c2nnc3c4ccccc4nc(N4CCOCC4)n23)cc1Cl | 1 | 9 | 0 | -37 | -69
O=C(CCCN1C(=O)/C(=C/c2ccccc2Cl)SC1=S)Nc1ccccn1 | -4 | 17 | 0 | 30 | 60*
CC(NC(=O)Cn1ncc(Cl)c(Cl)c1=O)C12CC3CC(CC(C3)C1)C2 (configuration not stated) | -6 | -94 | 12 | 26 | 87*
NC1=NC(=O)/C(=C/c2ccc(Br)cc2)S1 | 0 | 74* | 1 | -41 | -27
COc1ccc(/C=N/N=C/c2ccc(OC)c(OC)c2)cc1OC | 1 | 44* | 1 | -30 | -7
CCCC(C(=O)Nc1ccc(C)c(S(=O)(=O)N2CCOCC2)c1)c1ccccc1 (configuration not stated) | -1 | 8 | 2 | -14 | -16
